Assay results as given in ChEMBL document CHEMBL4725418, “Design, Synthesis, and Structure-Activity Relationship Studies of Dual Inhibitors of Soluble Epoxide Hydrolase and 5-Lipoxygenase” (J Med Chem, 2020).
Converted amounts (≈) assume the structure as drawn. The source made the active and inactive calls. The calls are words filed in the database; no cut-off is given here.

Key:
[1] = target: T1, Bifunctional epoxide hydrolase 2 (Homo sapiens, UniProt P34913); assay: Inhibition of human sEH (1 to 555 residues) expressed in Escherichia coli BL21-(DE3) using PHOME substrate incubated for 30 to 45 mins by fluorescence based assay
T1 sequence (P34913 whole entry): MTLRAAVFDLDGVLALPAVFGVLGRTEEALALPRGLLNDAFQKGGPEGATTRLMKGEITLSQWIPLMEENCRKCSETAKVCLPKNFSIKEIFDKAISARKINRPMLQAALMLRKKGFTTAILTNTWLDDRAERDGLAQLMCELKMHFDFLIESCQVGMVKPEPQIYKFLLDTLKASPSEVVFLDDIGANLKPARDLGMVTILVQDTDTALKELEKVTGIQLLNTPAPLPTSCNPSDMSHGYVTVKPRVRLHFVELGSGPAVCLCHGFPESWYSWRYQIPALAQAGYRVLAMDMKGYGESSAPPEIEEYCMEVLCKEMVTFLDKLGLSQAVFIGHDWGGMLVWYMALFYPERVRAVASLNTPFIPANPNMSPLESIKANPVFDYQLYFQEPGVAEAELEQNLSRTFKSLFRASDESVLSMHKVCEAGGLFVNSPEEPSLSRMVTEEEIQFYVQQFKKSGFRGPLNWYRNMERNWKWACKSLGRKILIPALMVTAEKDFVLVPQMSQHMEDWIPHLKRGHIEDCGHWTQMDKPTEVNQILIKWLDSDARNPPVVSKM

[2] = target: T2, Polyunsaturated fatty acid 5-lipoxygenase (Homo sapiens, UniProt P09917); assay: Inhibition of 5-LOX (unknown origin) expressed in Escherichia coli BL21-(DE3) pre-incubated for 15 mins before AA substrate addition and measured after 10 mins by HPLC/UV assay
T2 sequence (P09917 whole entry): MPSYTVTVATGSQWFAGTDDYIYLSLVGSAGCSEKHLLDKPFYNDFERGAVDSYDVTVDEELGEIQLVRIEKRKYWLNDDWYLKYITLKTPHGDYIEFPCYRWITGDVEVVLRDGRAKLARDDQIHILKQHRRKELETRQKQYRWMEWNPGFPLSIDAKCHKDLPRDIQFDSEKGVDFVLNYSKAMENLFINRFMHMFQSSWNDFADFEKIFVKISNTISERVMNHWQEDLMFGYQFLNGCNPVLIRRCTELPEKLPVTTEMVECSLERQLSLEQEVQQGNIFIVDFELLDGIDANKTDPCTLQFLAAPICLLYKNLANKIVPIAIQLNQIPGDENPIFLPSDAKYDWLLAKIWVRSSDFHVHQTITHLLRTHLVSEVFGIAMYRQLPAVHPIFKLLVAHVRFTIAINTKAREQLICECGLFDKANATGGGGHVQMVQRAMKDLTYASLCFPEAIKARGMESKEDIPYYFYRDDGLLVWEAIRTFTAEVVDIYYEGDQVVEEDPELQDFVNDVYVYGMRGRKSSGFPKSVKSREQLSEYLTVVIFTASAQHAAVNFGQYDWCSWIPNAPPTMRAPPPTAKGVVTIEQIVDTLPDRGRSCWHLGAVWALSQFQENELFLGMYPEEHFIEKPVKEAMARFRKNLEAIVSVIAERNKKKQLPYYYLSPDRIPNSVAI
Outline: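 Recombinant 5-LOX activity measured with arachidonic acid as substrate; product formation monitored by HPLC. IC50 from at least three independent determinations (n ≥ 3), reported with 95% confidence interval.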

[3] = Solubility in pH 7.4 DPBS buffer; assay type: physicochemical
[4] = test system: HepG2; assay: Cytotoxicity in human HepG2 cells assessed as reduction in on cell viability at 7 uM incubated for 48 hrs by CellTiter-Glo luminescent cell viability assay; assay type: cell-based; conditions: hepg2, 48 h
Outline: (§1)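 Cell viability measured by CellTiter-Glo luminescence, quantifying ATP as an indicator of viable cells.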

[5] = test system: Mus musculus; assay: Anti-fibrotic activity in C57BL/6 mouse model of unilateral ureter obstruction-induced kidney inflammation and fibrosis assessed as inhibition of tubulo-interstitial fibrosis by measuring reduced fibrillar collagen at 3 mg/kg, ip dosed daily for 7 days by Sirius red staining method; assay type: functional, organism-based; conditions: time 7.0 day
Outline: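 Mice with unilateral ureter obstruction to induce kidney inflammation and fibrosis, given compound or vehicle intraperitoneally. Ligated (UUO) and contralateral kidneys taken at day 7. Fibrosis read by AZAN and Sirius Red staining, with Sirius Red imaged under bright and polarized light. Macrophages detected by F4/80 staining, quantified as positive area. Col1a1, FN1, TNFα and Ccl2 mRNA measured in whole-kidney homogenates by real-time qRT-PCR normalized to GAPDH.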

[6] = Metabolic stability in rat liver microsomes assessed as compound remaining after 60 mins; assay type: ADME, Microsome; conditions: read-out: Stabilty
Outline: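 Compound incubated with rat liver microsomes for 60 min; percent parent compound remaining determined; n ≥ 3.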

[7] = test system: HepG2; assay: Cytotoxicity in human HepG2 cells assessed as effect on cell viability up to 25 uM incubated for 48 hrs by CellTiter-Glo luminescent cell viability assay; assay type: cell-based; conditions: hepg2, 48 h; outline: as §1

| SMILES | IC50 [1] [nM] | IC50 [2] [nM] | other results |
| --- | --- | --- | --- |
| C[C@H](C#Cc1cccc(C(=O)NCCC(c2ccccc2)c2ccc(Cl)c(Cl)c2)c1)N(O)C(N)=O (stereo partly drawn) | 2.1 | 96 |  |
| CCCC(C#Cc1cccc(C(=O)NCc2ccccc2C(F)(F)F)c1)N(O)C(N)=O (stereo not drawn) | 12 | 300 |  |
| C[C@@H](C#Cc1cccc(C(=O)NCc2ccccc2C(F)(F)F)c1)N(O)C(N)=O | 60 | 700 |  |
| COc1ccc(CNC(=O)c2cccc(C#CC(C)N(O)C(N)=O)c2)c(C(F)(F)F)c1 (stereo not drawn) | 4 | 1700 |  |
| CC(C#Cc1cccc(C(=O)NCCC(c2ccccc2)c2ccc(OC(F)(F)F)cc2)c1)N(O)C(N)=O (stereo not drawn) | 7 | 110 |  |
| CC(C#Cc1cncc(C(=O)NCc2ccccc2C(F)(F)F)c1)N(O)C(N)=O (stereo not drawn) | 500 | 10000 |  |
| CC(C#Cc1cccc(C(=O)NCCC(c2ccccc2)c2ccc(Cl)cc2)c1)N(O)C(N)=O (stereo not drawn) | 2 | 120 |  |
| CC(C#Cc1cccc(C(=O)NCCC(c2ccccc2)c2ccc(C(F)(F)F)cc2)c1)N(O)C(N)=O (stereo not drawn) | 2.7 | 150 |  |
| CC(C#Cc1ccc(C(=O)NCc2ccccc2C(F)(F)F)o1)N(O)C(N)=O (stereo not drawn) | 600 | 4000 |  |
| O=C(Cc1ccc(Oc2nc3ccccc3s2)cc1F)NCCc1ccc(F)cc1 | 130 |  |  |
| C[C@H](C#Cc1cccc(C(=O)NCCC(c2ccc(F)cc2)c2ccc(C(F)(F)F)cc2)c1)N(O)C(N)=O (stereo partly drawn) | 1.6 | 220 | solubility [3]: 3 µM (≈ 1.58 µg/mL); Activity [4]: Toxic; Activity [5]: inactive; remaining at 1 h [6]: 66%; Activity [7]: Non-Toxic |
| CC(C#Cc1ccc(C(=O)NCc2ccccc2C(F)(F)F)cc1)N(O)C(N)=O (stereo not drawn) | 2600 | 1000 |  |
| CC(C#Cc1cccc(C(=O)NCc2ccc(F)cc2C(F)(F)F)c1)N(O)C(N)=O (stereo not drawn) | 29 | 1300 |  |
| C[C@H](C#Cc1cccc(C(=O)NCCC(c2ccccc2)c2ccc(S(N)(=O)=O)cc2)c1)N(O)C(N)=O (stereo partly drawn) | 2.4 | 1000 |  |
| CC(C#Cc1cccc(C(=O)NCc2cccc(F)c2)c1)N(O)C(N)=O (stereo not drawn) | 9000 | 4000 |  |
| CC(C#Cc1cccc(C(=O)NCc2ccccc2C(F)(F)F)c1)N(O)C(N)=O (stereo not drawn) | 90 | 700 |  |
| CC(C#Cc1cccc(C(=O)NCc2ccccc2OC(F)(F)F)c1)N(O)C(N)=O (stereo not drawn) | 16 | 1000 |  |
| NC(=O)N(O)CC#Cc1cccc(C(=O)NCc2ccccc2C(F)(F)F)c1 | 50 | 4000 |  |
| CC(C#Cc1cccc(C(=O)NCCc2c[nH]c3ccccc23)c1)N(O)C(N)=O (stereo not drawn) | 3100 | 1700 |  |

| SMILES | IC50 [1] [nM] | IC50 [2] [nM] | other results |
| --- | --- | --- | --- |
| Cc1ccc(C(=O)NCc2ccccc2C(F)(F)F)cc1C#CC(C)N(O)C(N)=O (stereo not drawn) | 3100 | 1700 |  |
| CC(C)C(C#Cc1cccc(C(=O)NCc2ccccc2C(F)(F)F)c1)N(O)C(N)=O (stereo not drawn) | 11 | 500 |  |
| C[C@H](C#Cc1cccc(C(=O)NCCC(c2ccccc2)c2ccc(NS(C)(=O)=O)cc2)c1)N(O)C(N)=O (stereo partly drawn) | 3 | 900 |  |
| CNc1nc(C)nc(N2CCC(C(=O)NCc3ccccc3OC(F)(F)F)CC2)n1 | 1 |  |  |
| CC(C#Cc1cccc(C(=O)NCc2ccc(Cl)cc2Cl)c1)N(O)C(N)=O (stereo not drawn) | 40 | 600 |  |
| CNc1nc(C)nc(N2CCC(C(=O)NCc3ccc(F)cc3C(F)(F)F)CC2)n1 | 3 |  |  |
| CS(=O)(=O)c1ccc(C(CCNC(=O)c2ccc(C#N)nc2)c2ccc(F)cc2)cc1 (stereo not drawn) | 6 |  |  |
| C[C@H](C#Cc1cccc(C(=O)NCc2ccccc2C(F)(F)F)c1)N(O)C(N)=O | 60 | 600 |  |
| CC(C)CC(C#Cc1cccc(C(=O)NCc2ccccc2C(F)(F)F)c1)N(O)C(N)=O (stereo not drawn) | 5 | 600 |  |
| C[C@H](C#Cc1ccc(Cc2ccc(F)cc2)s1)N(O)C(N)=O [ATRELEUTON] | 2700 | 90 | solubility [3]: 30 µM (≈ 9.55 µg/mL) |
| C[C@H](C#Cc1cccc(C(=O)NCC[C@H](c2ccc(F)cc2)c2ccc(C(F)(F)F)cc2)c1)N(O)C(N)=O | 3 | 230 |  |
| C[C@H](C#Cc1cccc(C(=O)NCCN(c2ccccc2)c2ccccc2)c1)N(O)C(N)=O | 5 | 110 | solubility [3]: 3 µM (≈ 1.33 µg/mL); remaining at 1 h [6]: 17% |
| C[C@H](C#Cc1cccc(C(=O)NCC[C@@H](c2ccc(F)cc2)c2ccc(C(F)(F)F)cc2)c1)N(O)C(N)=O | 3 | 160 |  |
| C[C@H](C#Cc1cccc(C(=O)NCCC(c2ccc(F)cc2)c2ccc(OC(F)(F)F)cc2)c1)N(O)C(N)=O (stereo partly drawn) | 2.4 | 260 | solubility [3]: 10 µM (≈ 5.44 µg/mL); remaining at 1 h [6]: 43% |
| CC(C#Cc1cccc(C(=O)NCCC(c2ccccc2)c2ccccc2)c1)N(O)C(N)=O (stereo not drawn) | 2 | 300 | solubility [3]: 3 µM (≈ 1.32 µg/mL); remaining at 1 h [6]: 27% |
| CNc1nc(C)nc(N2CCC(C(=O)NCc3ccccc3C(F)(F)F)CC2)n1 | 3 |  |  |
| CCC(C#Cc1cccc(C(=O)NCc2ccccc2C(F)(F)F)c1)N(O)C(N)=O (stereo not drawn) | 22 | 500 |  |
| CC(C#Cc1cccc(C(=O)NCCc2ccc(F)cc2)c1)N(O)C(N)=O (stereo not drawn) | 1200 | 3100 |  |
| CC(C#Cc1cccc(C(=O)NCCC(c2ccccc2)c2ccc(F)cc2)c1)N(O)C(N)=O (stereo not drawn) | 2 | 160 |  |
